This is a sample that favours compounds with a hit; in the whole collection about 2.7% have one here.
PTPN22 inh 2 – inhibitors of human LYP (PTPN22) phosphatase. Q9Y2R2. recombinant LYP catalytic domain, DiFMUP fluorescence. inhibition, % at 2 µM. 96,000 tested, 0.21% active. AID 640;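 active means inhibition at 2 µM at or above a set limit, the screen mean plus 3 SD, cut at about 24% in these data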
Target sequence (Q9Y2R2 whole entry, looked up, the tested form may be a part): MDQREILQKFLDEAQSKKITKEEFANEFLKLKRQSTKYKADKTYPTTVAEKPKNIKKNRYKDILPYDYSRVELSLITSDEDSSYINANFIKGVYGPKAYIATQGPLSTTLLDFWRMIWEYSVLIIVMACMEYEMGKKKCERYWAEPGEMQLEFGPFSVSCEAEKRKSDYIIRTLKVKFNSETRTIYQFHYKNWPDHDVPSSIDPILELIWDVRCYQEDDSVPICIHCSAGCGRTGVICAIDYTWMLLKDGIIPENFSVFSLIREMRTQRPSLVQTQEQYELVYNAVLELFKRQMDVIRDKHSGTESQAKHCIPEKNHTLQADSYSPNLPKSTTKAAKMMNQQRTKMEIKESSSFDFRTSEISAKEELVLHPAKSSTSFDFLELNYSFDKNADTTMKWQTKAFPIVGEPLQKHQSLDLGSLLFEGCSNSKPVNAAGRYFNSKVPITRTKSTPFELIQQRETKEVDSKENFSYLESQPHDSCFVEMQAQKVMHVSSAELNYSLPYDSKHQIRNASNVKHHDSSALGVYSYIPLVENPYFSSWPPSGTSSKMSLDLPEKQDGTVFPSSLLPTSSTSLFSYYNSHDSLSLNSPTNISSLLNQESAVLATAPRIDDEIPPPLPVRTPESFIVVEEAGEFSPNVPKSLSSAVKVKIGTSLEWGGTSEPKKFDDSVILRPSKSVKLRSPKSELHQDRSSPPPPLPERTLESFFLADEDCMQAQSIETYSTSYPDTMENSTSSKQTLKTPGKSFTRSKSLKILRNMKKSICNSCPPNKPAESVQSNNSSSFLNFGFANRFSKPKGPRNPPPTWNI
Rev-RRE block – inhibitors of HIV-1 Rev-RRE RNA interaction; AID 704; P05866; 97,000 tested, 0.79% active; inhibition, % at 8 µM; Rev peptide-RRE RNA binding, FRET;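 active means inhibition above the screen-wide mean plus 3 SD, cut at about 35% in these data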
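Assay system: Rev peptide and RRE RNA, both fluorescently labelled; times: 5 min preincubation and 15 min binding, 25 °C; detection: FRET, ex 480 nm, em 540 and 671 nm; read-out basis: % inhibition from 671/540 nm acceptor-to-donor ratio, scaled between controls; benchmarks: DMSO low control, neomycin B high control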
hDAT+cocaine – changed human dopamine transporter uptake under cocaine IC80. B-score at 10 µM. AID 449768. LLC-PK1 hDAT cells, [14C]-dopamine uptake with cocaine IC80; actives deviate in either direction. 110,000 tested, 1.3% active;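 active means Z score or B-score, a plate-position-corrected score, falls beyond the plate's 99.7% confidence bounds, in either direction; inactive means both scores lie inside the 99.7% bounds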
PLK1 inh – blocks human PLK1 kinase activity. recombinant PLK1 kinase, TR-FRET peptide phosphorylation. inhibition, % at 10 µM. 97,000 tested, 0.53% active. AID 619;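 active means inhibition of 50% or more in the single-concentration screen; inactive means inhibition below 50%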
PTPN22 act – activators of human LYP (PTPN22) phosphatase; Q9Y2R2; recombinant LYP, DiFMUP fluorescence; 0 = plate median, 100 = signal doubled; activation, % at 2 µM; 96,000 tested, 0.11% active;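 active means activation at 2 µM above a set limit, the mean plus 5 SD, cut at about 37% in these data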
Plk1 PBD FP – inhibitors of human Plk1 polo box domain binding; P53350; Plk1 PBD phosphopeptide binding, fluorescence polarization; inhibition, %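 (tested at about 20 µM)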; 97,000 tested, 0.13% active; in the data active means inhibition above about 34%, passing the limit was not always enough
Each line names hits and unclear results; the compound was inactive in the other large screens; [ ] = another dose, or the depositor's remark.

CC[C@H](C)/C=C/C1=CC2=C(Cl)C(=O)[C@@]3(C)OC(=O)C(C(=O)[C@H](C)[C@@H](C)O)=C3C2=CO1	none (no result: PTPN22 inh 2, Rev-RRE block, PLK1 inh, PTPN22 act, Plk1 PBD FP)
O=C(Nc1ccc(Oc2cccc3ccccc23)cc1)c1ccco1	hDAT+cocaine 2.4
CCN1C(=O)N(C)[C@@H](c2ccccc2)C(C(C)=O)=C1C	none (no result: PTPN22 inh 2, Rev-RRE block, PLK1 inh, PTPN22 act, Plk1 PBD FP)
CC1=NOC(=O)/C1=C/c1ccc(N(C)C)cc1	Rev-RRE block 86
COCCNC(=O)c1c(CSc2ccccc2)noc1C(=O)NCc1ccccc1	none (no result: PTPN22 inh 2, Rev-RRE block, PLK1 inh, PTPN22 act, Plk1 PBD FP)
CCOC(=O)c1oc2ccccc2c1NC(=O)c1ccc(Cl)s1	hDAT+cocaine -2.43
COC(=O)C1(Cc2ccc(O)cc2)OC(=O)C(O)=C1c1ccc(O)cc1 (stereo not given)	none (no result: PTPN22 inh 2, Rev-RRE block, PLK1 inh, PTPN22 act, Plk1 PBD FP)
COc1ccc(C2CC(c3ccccc3)Nc3nc(N)nn32)cc1 (stereo not given)	hDAT+cocaine 2.5
O=C(N/C=N/OCc1ccc(Cl)cc1Cl)NOCc1ncc(C(F)(F)F)cc1Cl	none
Cc1cc(=O)[nH]c(-n2[nH]c(C)cc2=O)n1	none
CCOc1cc(C2C(C#N)=C(N)SC(N)=C2C#N)ccc1OCCN1CCOCC1	Rev-RRE block 75
N#CC(c1ccc(Cl)cc1)c1ccc2c(C(F)(F)F)cc(C(F)(F)F)nc2n1 (stereo not given)	hDAT+cocaine -3.7
CCCc1cc(=O)n2[nH]c(C)c(-c3ccccc3)c2n1	none (no result: PTPN22 inh 2, Rev-RRE block, PLK1 inh, PTPN22 act, Plk1 PBD FP)
Cc1cccc(Nc2nnc(-c3ccc(C(=O)N4C[C@H]5C[C@H](C4)c4cccc(=O)n4C5)cc3)c3ccccc23)c1	hDAT+cocaine 1.75
Cc1ccc(NC(=O)Cn2c(=O)oc3cc(S(=O)(=O)N4CCC(C)CC4)ccc32)cc1C	none
CCCc1[nH][nH]c(=O)c1C(c1cccc(Cl)c1)C(C#N)C#N (stereo not given)	hDAT+cocaine -9.4
CC(C)NC(=O)c1c(CSc2ccccc2)noc1C(=O)NCc1ccccc1	hDAT+cocaine 2.77 (no result: PTPN22 inh 2, Rev-RRE block, PLK1 inh, PTPN22 act, Plk1 PBD FP)
O=C(NC(NC(=S)Nc1ccc(Cl)c(Cl)c1)C(Cl)(Cl)Cl)c1ccco1 (stereo not given)	hDAT+cocaine -3.8
O=C(c1cc(-c2ccncc2)nc2ccc(Cl)cc12)N1CCN(C(=O)C2CCCO2)CC1 (stereo not given)	none
Cc1cccc(N2CCN(C(=O)CCCSc3nc4ccccc4[nH]3)CC2)c1C	none
Cc1ccccc1C1CC(c2ccc(F)cc2)Nc2nc(N)nn21 (stereo not given)	PLK1 inh 70
CCCc1nc2n[nH]c(N)c2c2c1CCCC2	none
Cc1ccc(-c2cccc(OC(=O)c3ccccc3F)c2)cc1	none (no result: hDAT+cocaine)
CCOC(=O)/C(C#N)=C1\C=CN(C)C(C)=N1	none
O=c1cc(C(F)(F)F)nc(-n2[nH]c3c(c2=O)CCCC3)[nH]1	Rev-RRE block 66.7
COc1ccccc1NC(=O)NCCCl	hDAT+cocaine -2.41
Cc1ccc2nc(NC(=O)c3cccc(-c4cc5ccccc5oc4=O)c3)sc2c1	PTPN22 inh 2 26.3
COc1ccc2nc(SCc3cnc(C)nc3N)[nH]c2c1	PTPN22 inh 2 58
C=CCOC(=O)C1=C(C)OC(N)=C(C#N)C1c1c(C)nn(-c2ccccc2)c1Cl (stereo not given)	none
CCCCSc1ccc2nc(-c3ccc(C#N)cc3)cn2c1	hDAT+cocaine 2.4
COc1ccc(C(=O)NC(=O)COC(=O)C2COc3ccccc3O2)cc1 (stereo not given)	none
CCCc1[nH]nc2c1C(c1ccc(OCCN3CCOCC3)c(OC)c1)C(C#N)=C(N)O2 (stereo not given)	none (no result: PTPN22 inh 2, Rev-RRE block, PLK1 inh, PTPN22 act, Plk1 PBD FP)
COc1cc([N+](=O)[O-])ccc1N/C=C/C(=O)c1cccs1	Rev-RRE block 77.2
CN1CC=C2C(C#N)=C(N)C(C#N)(C#N)C(Cc3ccccc3)C2C1 (stereo not given)	Rev-RRE block 72
Cc1cc(C)c(-c2cc(NC(=O)CSc3n[nH]c(N)n3)n(-c3ccccc3)n2)cc1C	hDAT+cocaine 3.3
COc1ccc(C2C(C(=O)c3ccc(C)o3)=C(O)C(=O)N2c2cc(C)on2)cc1OC (stereo not given)	none
NC(=O)CSc1nnc(C2CC2)n1-c1ccccc1	hDAT+cocaine -9.26
Cc1cc(C(=O)NCCC(c2ccccc2)c2ccccc2)c(C)o1	none
Cc1ccc(-c2nnc(Nc3ccccc3)c3ccccc23)cc1S(=O)(=O)NCC1CCCO1 (stereo not given)	none
N#CC1=C(N)C(C#N)(C#N)[C@H](c2ccncc2)[C@H]2CN(C(=O)OCc3ccccc3)CC=C12	hDAT+cocaine 2.8 (no result: PTPN22 inh 2, Rev-RRE block, PLK1 inh, PTPN22 act, Plk1 PBD FP)
CC(C)n1c(SCc2ccc(Cl)cc2)nc2c1c(=O)[nH]c(=O)n2C	hDAT+cocaine -3.1
CCOC(=O)C(CCSC)Nc1nc(Cl)nc(Nc2ccc(Cl)cc2)n1 (stereo not given)	none (no result: PTPN22 inh 2, Rev-RRE block, PLK1 inh, PTPN22 act, Plk1 PBD FP)
CCCOc1ccc(C(C)=O)cc1CSc1nc(O)cc(=O)[nH]1	none
CC(C)N1CC=C2C(C#N)=C(N)C(C#N)(C#N)C(c3ccccc3)C2C1 (stereo not given)	Rev-RRE block 91[fluorescence artefact?]
Cc1ccc2c(CC(=O)OCc3nc(N)nc(Nc4ccccc4C)n3)coc2c1	none
c1ccc(CN2CCN(C3=Nc4cccc5cccc3c45)CC2)cc1	none
Cc1ccc2cc(CN(CCCN3CCOCC3)C(c3nnnn3Cc3ccco3)C(C)C)c(=O)[nH]c2c1C (stereo not given)	hDAT+cocaine 3.7
Cn1c(CSCc2ccccc2)nnc1SCC(=O)Nc1nccs1	PLK1 inh 56
CCCCc1ccc(C2C(C#N)=C(N)SC(N)=C2C#N)s1	Rev-RRE block 66.0
O=c1c(-c2nnc(SCc3ccc(Cl)cc3Cl)o2)cccn1Cc1ccccc1	PTPN22 inh 2 25
COc1ccc(-c2cc3nc[nH]c(=O)c3s2)cc1	none
CN=C(Nc1ccccc1OC)SC1CC(=O)N(c2ccc(C(=O)OC)cc2)C1=O (stereo not given)	hDAT+cocaine 2.36
CCOc1cccc(-c2cc(-c3n[nH]c(=S)n3CC)c3ccccc3n2)c1	hDAT+cocaine 2.4
CC(C(=O)NC(=O)NC1CCCCC1)N1CCN(C(c2ccccc2)c2ccccc2)CC1 (stereo not given)	none (no result: hDAT+cocaine)
COC(=O)C1=C(CCc2ccccc2)NC(=O)NC1c1ccc([N+](=O)[O-])cc1 (stereo not given)	none (no result: PTPN22 inh 2, Rev-RRE block, PLK1 inh, PTPN22 act, Plk1 PBD FP)
COc1ccc(-n2nc(C(=O)NCC(=O)NCc3ccc(F)cc3)c3ccccc3c2=O)c(OC)c1	none
CCNC(=O)CC1C(=O)N(c2ccccc2)C(=O)N1Cc1ccc(OC)cc1 (stereo not given)	none
Cc1ccc(S(=O)(=O)N/N=C/c2c(C)nn(-c3ccccc3)c2C)cc1	hDAT+cocaine 2.5
CC(=O)Nc1ccc(NC(=O)c2ccccc2CC[N+](=O)[O-])cc1	PTPN22 inh 2 41.7
